From paper PMC7305985 (Molecular cell, 2020)

Key:
[1] = tested on: mono-nucleosomes; test: Nucleosome binding assay; design: species or system Human; details: relative to WT KAP1; overnight 4°C, pH 7.5; Figure 5E
Outline: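 GST-tagged protein, expressed in bacteria (0.1 mM IPTG, 3 hr, 37°C), was used at 2 µg with 2 µg recombinant biotinylated mono-nucleosomes. Pulldown was on StrepTactin agarose for 1 hr, with 4 washes and boiling elution. 5% input and 20% eluate were blotted with anti-GST 1:5000.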

[2] = tested on: KAP1 target genes in shKAP1 HCT116 cells; test: Reconstitution assay, RT-qPCR of KAP1 target genes; assay type: cell-based; details: shKAP1 HCT116, 48 hr; relative to shNT+GFP, normalized to RPL19, n=3; Figure 5H
[3] = tested on: KAP1 target gene promoters; test: FLAG ChIP-qPCR of reconstituted KAP1 proteins; assay type: cell-based; details: shKAP1 HCT116, FLAG ChIP-qPCR, % Input, n=3; Figures 5I, 6F
Outline: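 Epitope-tagged KAP1 was re-expressed in shKAP1 HCT116 cells by 1 µg plasmid transfection over 48 hr. Anti-FLAG ChIP used 0.5% formaldehyde crosslinking (10 min) and 150 mM glycine quench. Beads were washed 4 times with each of RIPA, low-salt, high-salt, LiCl and TE buffers. Elution was 30 min at 65°C, de-crosslinking 4 hr at 65°C with proteinase K, and read-out was qPCR.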

Molecule | reduction of KAP1's ability to interact with mono-nucleosomes [1] | restoration of KAP1 target gene expression (WT and point mutants) [2] | localization to KAP1 target gene promoters [3]
E662/3A: KAP1 PHD point mutant E662/E663 to A; GST-PHD-BD or FLAG-tagged KAP1 (protein, left off: GST, N-terminal, kept) PGGGPGTLDDSATICRVCQKPGDLVMCNQCEFCFHLDCHLPALQDVPGAAWSCSLCHVLPDLKEEDGSLSLDGADSTGVVAKLSPANQRKCERVLLALFCHEPCRPLHQLATDSTFSLDQPGGTLDLTLIRARLQEKLSPPYSSPQEFAQDVGRMFKQFNKLTEDKADVQSIIGLQRFFETRMNEAFGDTKFSAVLVEPPPMSLPGAGLSSQELSGGPGDGP | ~ 80% | but not E662/3A, restored KAP1 target gene expression | but not E662/3A, localized to all tested gene promoters
L637A: control mutation L637 in flexible loop between the PHD and BD (protein, left off: GST, N-terminal, kept) PGGGPGTLDDSATICRVCQKPGDAVMCNQCEFCFHLDCHLPALQDVPGEEWSCSLCHVLPDLKEEDGSLSLDGADSTGVVAKLSPANQRKCERVLLALFCHEPCRPLHQLATDSTFSLDQPGGTLDLTLIRARLQEKLSPPYSSPQEFAQDVGRMFKQFNKLTEDKADVQSIIGLQRFFETRMNEAFGDTKFSAVLVEPPPMSLPGAGLSSQELSGGPGDGP | – | restored KAP1 target gene expression | localized to all tested gene promoters
